Measurements published in ChEMBL document CHEMBL1629611, “Activity of levofloxacin alone and in combination with a DnaK inhibitor against gram-negative rods, including levofloxacin-resistant strains” (2009).
Bridges are numbered along the chain shown (N, C = ends). Roman numbers before positions name the chains, in order. [ ]: non-standard residue; d: D form. NMeR = CN[C@@H](CCCNC(=N)N)C(=O)O; Api = NC1(C(=O)O)CCNCC1; Dab = NCC[C@H](N)C(=O)O

Experiments:
Type in all cases: functional
[1] = test system: Escherichia coli; assay: Antimicrobial activity against Escherichia coli E435 by broth macrodilution method
Method in brief: (§1)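 CLSI-approved broth macrodilution in one-quarter-strength cation-adjusted Mueller Hinton broth. Each drug was tested alone against each clinical gram-negative isolate to give the MIC. Strains were stored frozen at −70°C in double-strength skim milk before testing.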

[2] = test system: Escherichia coli; assay: Antimicrobial activity against Escherichia coli E341 by broth macrodilution method
Method in brief: (§2)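 MIC by CLSI-approved broth macrodilution in one-quarter-strength cation-adjusted Mueller Hinton broth, each drug tested alone. Clinical gram-negative isolates were stored frozen at −70°C in double-strength skim milk before testing.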

[3] = test system: Klebsiella pneumoniae; assay: Antimicrobial activity against Klebsiella pneumoniae E428 by broth macrodilution method; method in brief: as §2
[4] = test system: Escherichia coli; assay: Antimicrobial activity against Escherichia coli E393 by broth macrodilution method; method in brief: as §2
[5] = test system: Klebsiella pneumoniae; assay: Antimicrobial activity against Klebsiella pneumoniae E363 by broth macrodilution method; method in brief: as §2
[6] = test system: Klebsiella pneumoniae; assay: Antimicrobial activity against Klebsiella pneumoniae E431 by broth macrodilution method; method in brief: as §1
[7] = test system: Escherichia coli; assay: Antimicrobial activity against Escherichia coli E394 by broth macrodilution method; method in brief: as §1
[8] = test system: Citrobacter freundii; assay: Antimicrobial activity against Citrobacter freundii E384 by broth macrodilution method; method in brief: as §2
[9] = test system: Pseudomonas aeruginosa; assay: Antimicrobial activity against Pseudomonas aeruginosa P330 by broth macrodilution method; method in brief: as §2
[10] = test system: Pseudomonas aeruginosa; assay: Antimicrobial activity against Pseudomonas aeruginosa P335 by broth macrodilution method; method in brief: as §2
[11] = test system: Klebsiella pneumoniae; assay: Antimicrobial activity against Klebsiella pneumoniae E367 by broth macrodilution method; method in brief: as §1
[12] = test system: Klebsiella pneumoniae; assay: Antimicrobial activity against Klebsiella pneumoniae E364 by broth macrodilution method; method in brief: as §1
[13] = test system: Escherichia coli; assay: Antimicrobial activity against Escherichia coli E412 by broth macrodilution method; method in brief: as §1
[14] = test system: Escherichia coli; assay: Antimicrobial activity against Escherichia coli E439 by broth macrodilution method; method in brief: as §2
[15] = test system: Citrobacter freundii; assay: Antimicrobial activity against Citrobacter freundii E400 by broth macrodilution method; method in brief: as §1
[16] = test system: Escherichia coli; assay: Antimicrobial activity against Escherichia coli E437 by broth macrodilution method; method in brief: as §2
[17] = test system: Escherichia coli; assay: Antimicrobial activity against Escherichia coli E408 by broth macrodilution method; method in brief: as §1
[18] = test system: Escherichia coli; assay: Antimicrobial activity against Escherichia coli E346 by broth macrodilution method; method in brief: as §2
[19] = test system: Escherichia coli; assay: Antimicrobial activity against Escherichia coli E425 by broth macrodilution method; method in brief: as §1
[20] = test system: Escherichia coli; assay: Antimicrobial activity against Escherichia coli E395 by broth macrodilution method; method in brief: as §2
[21] = test system: Klebsiella pneumoniae; assay: Antimicrobial activity against Klebsiella pneumoniae E356 by broth macrodilution method; method in brief: as §2
[22] = test system: Klebsiella pneumoniae; assay: Antimicrobial activity against Klebsiella pneumoniae E426 by broth macrodilution method; method in brief: as §1
[23] = test system: Klebsiella pneumoniae; assay: Antimicrobial activity against Klebsiella pneumoniae E354 by broth macrodilution method; method in brief: as §2
[24] = test system: Klebsiella pneumoniae; assay: Antimicrobial activity against Klebsiella pneumoniae E353 by broth macrodilution method; method in brief: as §1
[25] = test system: Escherichia coli; assay: Antimicrobial activity against Escherichia coli E396 by broth macrodilution method; method in brief: as §2
[26] = test system: Klebsiella pneumoniae; assay: Antimicrobial activity against Klebsiella pneumoniae E422 by broth macrodilution method; method in brief: as §2
[27] = test system: Klebsiella pneumoniae; assay: Antimicrobial activity against Klebsiella pneumoniae E432 by broth macrodilution method; method in brief: as §2
[28] = test system: Escherichia coli; assay: Antimicrobial activity against Escherichia coli E424 by broth macrodilution method; method in brief: as §1
[29] = test system: Enterobacter cloacae; assay: Antimicrobial activity against Enterobacter cloacae E373 by broth macrodilution method; method in brief: as §2
[30] = test system: Escherichia coli; assay: Antimicrobial activity against Escherichia coli E436 by broth macrodilution method; method in brief: as §1
[31] = test system: Escherichia coli; assay: Antimicrobial activity against Escherichia coli E342 by broth macrodilution method; method in brief: as §2
[32] = test system: Klebsiella pneumoniae; assay: Antimicrobial activity against Klebsiella pneumoniae E370 by broth macrodilution method; method in brief: as §1
[33] = test system: Escherichia coli; assay: Antimicrobial activity against Escherichia coli E409 by broth macrodilution method; method in brief: as §1
[34] = test system: Klebsiella pneumoniae; assay: Antimicrobial activity against Klebsiella pneumoniae E427 by broth macrodilution method; method in brief: as §1
[35] = test system: Klebsiella pneumoniae; assay: Antimicrobial activity against Klebsiella pneumoniae E433 by broth macrodilution method; method in brief: as §2
[36] = test system: Klebsiella pneumoniae; assay: Antimicrobial activity against Klebsiella pneumoniae E411 by broth macrodilution method; method in brief: as §1
[37] = test system: Escherichia coli; assay: Antimicrobial activity against Escherichia coli E413 by broth macrodilution method; method in brief: as §1
[38] = test system: Klebsiella pneumoniae; assay: Antimicrobial activity against Klebsiella pneumoniae E362 by broth macrodilution method; method in brief: as §2
[39] = test system: Klebsiella pneumoniae; assay: Antimicrobial activity against Klebsiella pneumoniae E368 by broth macrodilution method; method in brief: as §1
[40] = test system: Escherichia coli; assay: Antimicrobial activity against Escherichia coli E438 by broth macrodilution method; method in brief: as §2
[41] = test system: Escherichia coli; assay: Antimicrobial activity against Escherichia coli E434 by broth macrodilution method; method in brief: as §1
[42] = test system: Escherichia coli; assay: Antimicrobial activity against Escherichia coli E430 by broth macrodilution method; method in brief: as §1
[43] = test system: Klebsiella pneumoniae; assay: Antimicrobial activity against Klebsiella pneumoniae E372 by broth macrodilution method; method in brief: as §1
[44] = test system: Klebsiella pneumoniae; assay: Antimicrobial activity against Klebsiella pneumoniae E366 by broth macrodilution method; method in brief: as §2
[45] = test system: Klebsiella pneumoniae; assay: Antimicrobial activity against Klebsiella pneumoniae E369 by broth macrodilution method; method in brief: as §1
[46] = test system: Escherichia coli; assay: Antimicrobial activity against Escherichia coli E410 by broth macrodilution method; method in brief: as §2
[47] = test system: Enterobacter cloacae; assay: Antimicrobial activity against Enterobacter cloacae E397 by broth macrodilution method; method in brief: as §2
[48] = test system: Klebsiella pneumoniae; assay: Antimicrobial activity against Klebsiella pneumoniae E418 by broth macrodilution method; method in brief: as §2
[49] = test system: Escherichia coli; assay: Antimicrobial activity against Escherichia coli E351 by broth macrodilution method; method in brief: as §2
[50] = test system: Klebsiella pneumoniae; assay: Antimicrobial activity against Klebsiella pneumoniae E371 by broth macrodilution method; method in brief: as §1

Measured: MIC

I: H-[Api]DKGSYLPRPTPPRPIYN[NMeR]N[Dab]-NH2 / II: H-[Api]DKGSYLPRPTPPRPIYN[NMeR]N (amide I:21-II:C)
128 µg/mL: [10] | [27]
64 µg/mL: [18] | [28]
4 µg/mL: [5] | [6] | [16] | [22] | [24] | [29] | [32] | [38] | [43] | [46]
512 µg/mL: [8]
16 µg/mL: [2] | [4] | [11] | [17] | [25] | [33] | [42] | [44]
32 µg/mL: [7] | [19] | [20] | [26] | [37] | [49] | [50]
256 µg/mL: [9] | [31]
8 µg/mL: all other assays above

C[C@H]1COc2c(N3CCN(C)CC3)c(F)cc3c(=O)c(C(=O)O)cn1c23.C[C@H]1COc2c(N3CCN(C)CC3)c(F)cc3c(=O)c(C(=O)O)cn1c23.O [LEVOFLOXACIN]
0.25 µg/mL: [11] | [24] | [28] | [43]
16 µg/mL: [4] | [10] | [20] | [23] | [25] | [26] | [35] | [47] | [49]
4 µg/mL: [6] | [22] | [46]
64 µg/mL: [45]
8 µg/mL: [13] | [33] | [37] | [39]
0.125 µg/mL: [1] | [8] | [30] | [41] | [42]
0.06 µg/mL: [5] | [29]
2 µg/mL: [12] | [19] | [34] | [36]
32 µg/mL: [7] | [15] | [17] | [32] | [50]
